# Screens from PubChem.
# Vif inh = blocks HIV Vif function | HEK293T cells, Vif self-association by quenched fluorescence, imaging, 24 h | inhibition, % at 7.49 µM | 340,000 tested, 0.35% active | AID 602346; in the data active = inhibition above about 50%, passing the limit was not always enough
# rRNA inh HTS = inhibits bacterial ribosomal RNA function over humanized ribosomes; E. coli WT GFP vs humanized-ribosome RFP mutants, fluorescence, 24 h; hits give low values; DMSO median 0, no signal -100; GFP signal change (wild-type ribosome), % (concentration not given with the values); 350,000 tested, 1.6% active; AID 720706;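 active = significant combined selectivity score with lowered wild-type GFP, culture density cut under 30%, mutant RFP and density less affected; inactive = any of these conditions unmet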
# FGF22 binding = FGF22 (human) thermal shift binding; recombinant FGF22 thermal shift, SYPRO orange fluorescence; percent of sucrose octasulfate shift, DMSO zero; activity (Tm shift, normalised), % at 9.99 µM; 340,000 tested, 1.5% active; AID 651658;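 active = mean Tm shift, scaled 0 neutral to 100 positive control, at about 1.3% or above, every replicate too, limit read from the data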
# Target sequence (Q9HCT0 whole entry, looked up): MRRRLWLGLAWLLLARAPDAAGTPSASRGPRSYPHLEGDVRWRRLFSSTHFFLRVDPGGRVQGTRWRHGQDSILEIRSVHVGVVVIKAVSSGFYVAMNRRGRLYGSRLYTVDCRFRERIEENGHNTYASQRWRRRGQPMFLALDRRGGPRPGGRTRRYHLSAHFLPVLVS
# PGC1a acetyl inh = PGC1a acetylation modulation, inhibitor mode; U2OS PGC1a acetylation, AlphaScreen anti-acetyl-lysine; with virally co-expressed GCN5 acetyltransferase; 350,000 tested, 0.17% active; AID 651687; inhibition, % at 15.6 µM;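 active = every replicate shows inhibition of at least 40%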;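 also: 0% = neutral control wells and 100% = positive control wells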
# PglD DTNB = inhibitors of Campylobacter jejuni PglD acetyltransferase. purified PglD enzyme, DTNB colorimetric CoA detection. inhibition, % at 12.5 µM. 360,000 tested, 0.098% active. AID 602405; in the data active = inhibition above about 16%, passing the limit was not always enough
# Cneo AK release = Cryptococcus neoformans lysis via adenylate kinase release; C. neoformans lysis, adenylate kinase release luminescence, 4 h; normalised: neutral wells 0, clomiphene wells 100; lysis activity, % at 15 µM; 360,000 tested, 0.2% active;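 active = mean lysis activity across replicates of at least 80%, whatever share of replicates individually reach that level; inactive = mean lysis activity below 80%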
#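 Test system: log-phase Cryptococcus neoformans yeast cells; Quantity: yeast cell density of 5 × 10^6 cells/mL; Buffer or medium: YPD; Doses: single compound concentration per well; Timing: 4 h at 37 °C static, read 1 h later; Measured by: AK luminescence; Read-out basis: lysis from increased AK signal; Control set: Clomiphene as positive control.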
# * marks the source's active call; other numbers are inactive results; x = no result given. Only some compounds are listed: those with a hit (about 2.9% of all), similar ones and a draw of the others.
SMILES,Vif inh,rRNA inh HTS,FGF22 binding,PGC1a acetyl inh,PglD DTNB,Cneo AK release
CC(NC(=S)NC(=O)c1ccccc1)c1ccccc1 (stereo not drawn),-9,-14,0,x,-2,32
Cc1[nH]n(-c2ccccc2)c(=O)c1C(c1cccc([N+](=O)[O-])c1O)c1c(C)[nH]n(-c2ccccc2)c1=O,0,-10,1,x,x,x
C[C@H]1CN([C@@H](C)CO)C(=O)c2c(c3ccccc3n2C)-c2ccccc2CO[C@H]1CN(C)Cc1ccc(Oc2ccccc2)cc1,x,1,1.3*,-15,x,x
CC1=C(C(=O)OCc2ccc3c(c2)OCO3)C(c2ccccc2)NC(=O)N1 (stereo not drawn),-6,x,x,56*,-2,-6
Cc1ccc(S(=O)(=O)N2CC[C@@H]3[C@@H](CO)N(C)c4ccc(-c5ccc(C#N)cc5)cc4[C@@H]32)cc1,x,0,0,8,-1,-4
Cc1ccccc1C(=O)N/N=C1\SCC(=O)N1Cc1ccco1,1,10,44*,2,x,x
COc1ccc(C(=O)NCC(c2ccco2)N2CCc3ccccc32)c(OC)c1 (stereo not drawn),-10,-24*,x,x,2,4
CCNC(=O)[C@H]1O[C@@H](n2cnc3c(N)nc(NCCc4ccc(CCC(=O)O)cc4)nc32)[C@H](O)[C@@H]1O,63*,x,0,-14,-4,-1
O=C(C[C@H]1CC[C@H]2[C@@H](COC[C@H](O)CN2S(=O)(=O)c2ccc(Cl)cc2)O1)NCCN1CCCCC1,x,1,x,x,x,x
Nc1ncccc1OCc1ccc(Cl)c(Cl)c1,-2,-21*,0,-3,2,-1
C=CCOc1cccc(CNCCCN2CCOCC2)c1,1,13,44*,8,x,x
CCCCc1ccc(Nc2ncccc2C#N)cc1,x,x,x,-2,-2,-2
CC(OC(=O)c1ccccc1C(=O)O)c1ccccc1 (stereo not drawn),53*,0,0,-1,2,14
O=C(C1CCCCC1)N1CCCc2ccccc21,6,x,x,-19,-3,-1
C[C@@H]1CCCCO[C@H](CN(C)C(=O)Nc2ccc3c(c2)OCO3)[C@H](C)CN([C@@H](C)CO)C(=O)c2cc(NS(C)(=O)=O)ccc2O1,x,-4,0,-2,4,0
NC(=O)c1sc(=S)n(-c2ccc(Br)cc2)c1N,-4,-31*,-1,0,7,-4
CN1CCN(C2CCN(Cc3ccc(O)c4ncccc34)CC2)CC1,-2,-29,44*,x,-4,3
CN1CCN(C(=O)C[C@@H]2CC[C@H]3[C@@H](COC[C@@H](O)CN3Cc3cccc(F)c3)O2)CC1,x,3,0,0,6,-2
COc1ccc(Br)c(C(=O)OCC(=O)N2CCC(Cc3ccccc3)CC2)c1,-9,-35*,0,5,-8,-1
Nc1cc(=O)[nH]n1C1CCCC1,17,17,0,2,4,0
O=C(COc1ccc([N+](=O)[O-])cc1)Nc1ccc(S(=O)(=O)N2CCOCC2)cc1,55*,-8,0,8,-1,-3
C[C@@H]1CN([C@H](C)CO)C(=O)c2cc(NC(=O)Cc3cn(C)c4ccccc34)ccc2O[C@@H]1CN(C)C(=O)Nc1ccc2c(c1)OCO2,x,-1,-1,-7,0,1
Cc1cn2nc(N)c3ccccc3c2n1,x,x,x,6,-3,0
O=C(c1cccc(F)c1)N1C[C@@H]2[C@H](c3ccccc31)[C@H](CO)N2Cc1cocn1,x,0,-1,-5,2,82*
C[C@]12C(=O)N(c3ccc(Br)cc3)C(=O)N1[C@@H]1c3ccccc3OC[C@@H]1[C@H]2c1ccccc1,-14,13,0,-15,-1,0
SMILES,Vif inh,rRNA inh HTS,FGF22 binding,PGC1a acetyl inh,PglD DTNB,Cneo AK release
CC(=O)N1[C@@H](CO)[C@@H](c2ccccc2)C12CN(C(=O)c1ccccc1)C2,x,0,0,8,x,x
COC(=O)c1cc(OC)c(OC)cc1NC(=O)c1ccccc1,-6,x,x,-8,-1,4
COc1ccc(C(=O)Nc2ccc3c(c2)C(=O)N(C)C[C@@H](OC)[C@@H](C)CN[C@@H](C)CO3)cc1,x,0,0,-14,2,4
Cc1cc(C)cc(NC(=O)C2C3C=CC(O3)C2C(=O)O)c1 (stereo not drawn),51*,1,0,39,8,-1
Nc1cc2sc(-c3ccc(C(=O)O)cc3)nc2cc1Cl,6,-33*,1,x,2,1
C[C@@H]1CCCCO[C@@H](CN(C)CC2CC2)[C@@H](C)CN([C@H](C)CO)C(=O)c2cc(NS(=O)(=O)c3cccs3)ccc2O1,x,3,0,13,-3,-11
COc1ccc2nc(Nc3ccc4c(c3)OCO4)sc2c1,53*,x,x,31,4,-2
COCCN1C(=O)CC(NNC(=O)c2ccc(S(=O)(=O)N3CCCC3)cc2)C1=O (stereo not drawn),0,-18,43*,-8,x,x
CCCC(=O)Nc1ccc2c(c1)C(=O)N(C)[C@@H]1CC[C@@H](CC(=O)OC)O[C@@H]1CO2,x,0,0,10,-1,-1
CCC(=O)c1c[nH]c(C(=O)N2CCN(c3ccccc3)CC2)c1,2,10,43*,-5,x,x
CCn1c(CCl)nc2cc(S(=O)(=O)N3CCOCC3)ccc21,8,10,43*,7,3,-3
COc1cccc(NC(=O)N2C[C@H](O)COC[C@H]3O[C@@H](CC(=O)NCc4ccccc4F)CC[C@@H]32)c1,x,4,0,-2,1,119*
COc1ccc(N2CCN(CCS(=O)(=O)c3cc(Cl)ccc3Cl)CC2)cc1,x,-22*,0,3,1,2
CCCOc1ccc(C(=O)NNC(=S)NC(=O)c2ccco2)cc1,-11,-48*,0,x,x,x
O=C(C1CCC1)N1CC(=O)N2[C@H](CO)[C@@H](c3ccc(C#Cc4cccc(F)c4)cc3)[C@H]2C1,x,-30,x,-16,x,x
C[C@@H]1CN([C@@H](C)CO)C(=O)c2cc(C#Cc3ccccc3F)cnc2O[C@H]1CN(C)S(=O)(=O)c1ccccc1F,x,1,0,-11,-2,1
Cc1ccc(/C=N/NC(=O)c2cccc(S(=O)(=O)Nc3cccc(Cl)c3)c2)o1,7,-21*,0,0,x,x
